The source of these data is ChEMBL document CHEMBL3098075, “Lipoic acid analogs with enhanced pharmacological activity” (2014).

The test system of the experiment is Rattus norvegicus. As to the kind of experiment: Cardioprotective activity in Sprague-Dawley rat model of myocardial ischemia-reperfusion injury assessed as reduction in MI/AR ratio at 1 to 10 mg/kg, iv bolus administered 15 mins prior to 30 mins LCX ligation by TTC staining-based fluorescence microscopy relative to placebo control. The format is functional, Myocardium. The arrangement: scale not given: the % may be the effect or the level left. The conditions noted are these: dose mg/kg 1-10. In a few lines:
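Anaesthetised animals underwent thoracotomy and pericardotomy, then LCX coronary ligation for 30 min followed by reperfusion. Agent was given in isotonic saline (pH-neutralised with NaOH, 285 mOsm), 1 mL/kg, before ligation. Fluorescent microspheres injected into the LV cavity during ischemia marked the area at risk. Hearts were excised after 24 h and cut into five 2 mm slices stained with 1% TTC. The MI/AR ratio was compared with placebo by Student's t-test.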

Residues, ends and D or L forms follow the SMILES beside them.

As to `NC(=O)CC[C@H](NC(=O)CCCC[C@@H]1CCSS1)C(=O)NCC(=O)O`, the Activity is on record as 17%.

Regarding `O=C(O)CNC(=O)[C@H](CC(=O)O)NC(=O)CCCC[C@@H]1CCSS1`, the Activity is given as 28%.

Turning to `C[C@H](NC(=O)[C@H](Cc1ccc(O)cc1)NC(=O)CCCC[C@@H]1CCSS1)C(=O)O`, the Activity stood at 31%.

In the case of `O=C(O)CC[C@H](NC(=O)CCCC[C@@H]1CCSS1)C(=O)NCCS(=O)(=O)O`, the Activity was found to be 33%.

Regarding `C[C@H](NC(=O)CCCC[C@@H]1CCSS1)C(=O)N[C@@H](CCC(=O)O)C(=O)O`, the Activity came out at 24%.

Turning to `O=C(CCCC[C@@H]1CCSS1)N[C@@H](Cc1ccc(C(=O)O)cc1)C(=O)O`, the Activity is recorded as 26%.

As to `O=C(CCCC[C@@H]1CCSS1)N[C@@H](Cc1ccc(O)cc1)C(=O)O`, the Activity came out at 29%.

Consider `O=C(CCCC[C@@H]1CCSS1)NC(CF)C(=O)O` (some centres undefined), for which the Activity was 10%.

Turning to `O=C(O)CC[C@H](NC(=O)CCCC[C@@H]1CCSS1)C(=O)O`, the Activity is 33%.

For `O=C(CCCC[C@@H]1CCSS1)N[C@@H](CS(=O)(=O)O)C(=O)O`, the Activity came out at 30%.

Regarding `O=C(O)CN(CC(=O)O)C(=O)CCCC[C@@H]1CCSS1`, the Activity was found to be 21%.

Turning to `O=C(O)CCNC(=O)CCCC[C@@H]1CCSS1`, the Activity is reported as 39%.

In the case of `O=C(CCCC[C@@H]1CCSS1)NCCS(=O)(=O)O`, the Activity was 45%.

On to `O=C(CCCC[C@@H]1CCSS1)NCCOS(=O)(=O)O`, for which the Activity is on record as 30%.

For the molecule `O=C(CCCC[C@@H]1CCSS1)NCCP(=O)(O)O`, the Activity came out at 53%.

For the molecule `O=C(CCCC[C@@H]1CCSS1)NCCOP(=O)(O)O`, the Activity was 47%.

With `O=C(CCCC[C@@H]1CCSS1)Nc1ccc(C(=O)O)cc1`, the Activity is 22%.

As to `O=C(CCCC[C@@H]1CCSS1)Nc1cccc(S(=O)(=O)O)c1`, the Activity worked out at 33%.

As to `O=C(CCCC[C@@H]1CCSS1)Nc1ccc(S(=O)(=O)O)cc1`, the Activity is on record as 44%.

On to `CC(=O)N[C@@H](CCC(=O)O)C(=O)N[C@@H](C)C(=O)N[C@@H](CCC(=O)O)C(=O)N[C@@H](C)C(=O)O` (Ac-EAEA-OH), for which the Activity came to 23%.

As for `CC(=O)N[C@@H](CCC(=O)O)C(=O)N[C@@H](C)C(=O)O` (Ac-Glu-Ala-OH), the Activity is on record as 23%.

Consider `C[C@H](NC(=O)[C@H](CCC(=O)O)NC(=O)CCCC[C@@H]1CCSS1)C(=O)O` [CMX-2043], for which the Activity was 31%.

`O=C(O)CCCC[C@@H]1CCSS1` [THIOCTIC ACID]: the Activity worked out at 19%.

Regarding Ac-EAEAEGA-OH, the Activity stood at 17%.
